Results: ChEMBL document CHEMBL1132214, “Synthesis, mode of action, and biological activities of rebeccamycin bromo derivatives” (J Med Chem, 1999)
≈ marks a conversion by molar mass, not a printed value.

How the values were obtained:
[1] = tested on: CEM-SS; assay: Selective Index of against HIV -I Lai infected CEM-SS cells.; assay type: functional, Homo sapiens
Procedure, shortened: (§1)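 CEM-SS cells kept at 37 °C, 5% CO2 in RPMI 1640 with 10% decomplemented FBS, infected with HIV-1 Lai. Antiviral IC50 from reverse transcriptase activity of virus particles released into the medium. Cytotoxicity (CC50) measured in parallel. Selectivity index = CC50/IC50.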

[2] = tested on: P388; assay: (§2) Ratio of IC50 of p388 and p388CPT5 cell lines; assay type: functional, Mus musculus
Procedure, shortened: (§3)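 Murine P388 leukaemia cells and camptothecin-resistant P388CPT5 cells were exposed to graded drug concentrations for 96 h at 37 °C. Viability was read by neutral red staining and the 50% growth-inhibitory concentration (IC50) taken for each line. The resistance ratio is IC50(P388CPT5)/IC50(P388).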

[3] = tested on: CEM-SS; assay: Compound was tested for anti-HIV activity in HIV -I Lai infected CEM-SS cells.; assay type: functional, cell-based; settings: Homo sapiens; procedure, shortened: as §1
[4] = tested on: CEM-SS; assay: The cytotoxicity was evaluated in HIV -I Lai infected CEM-SS cells.; assay type: functional; settings: Homo sapiens; procedure, shortened: as §1
[5] = tested on: P388; assay: In vitro inhibitory concentration against murine P388 leukemia cell proliferation; assay type: functional, cell-based; settings: Mus musculus
Procedure, shortened: (§4)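 Murine P388 leukemia cells, or the camptothecin-resistant P388CPT5 subline, exposed 96 h at 37 °C to a range of drug concentrations. Viability scored by neutral red staining. IC50 taken as the concentration giving 50% growth inhibition.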

[6] = tested on: Bacillus cereus; assay: Compound was tested for antimicrobial activity against a gram-positive bacterium Bacillus cereus; assay type: functional
Procedure, shortened: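 Bacillus cereus ATCC 14579 in Mueller-Hinton broth, pH 7.4, incubated 24 h at 27 °C. Compounds diluted in DMSO over 12 tubes spanning 100 to 0.05 µg/mL. MIC read from the dilution series.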

[7] = tested on: P388CPT5; assay: In vitro inhibitory concentration against murine P388CPT5 leukemia cell proliferation; assay type: functional, cell-based; settings: Mus musculus; procedure, shortened: as §4
[8] = tested on: P388; assay: Fraction change in percent is observed.; assay type: functional, Mus musculus
Procedure, shortened: (§5)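 Exponentially growing P388 cells (1.5 × 10^6 per mL) incubated with drug, usually 100 µM, for 30 min at 37 °C. Excitation 320 nm, emission 400–600 nm. Whole-cell spectrum read before centrifugation. Pellet spectrum read after one HBSS wash and resuspension in drug-free buffer. Intensities expressed relative to free rebeccamycin; fraction change is whole-cell versus free drug.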

[9] = tested on: P388; assay: Compound was tested for drug bound to cell pellet (P388 leukemia) after centrifugation at 320 nm.; assay type: functional, Mus musculus; procedure, shortened: as §5
[10] = tested on: P388; assay: Compound was tested for drug bound to whole cells (P388 leukemia) before centrifugation at 320 nm.; assay type: functional, Mus musculus; procedure, shortened: as §5
[11] = tested on: DNA topoisomerase 1 (Bos taurus); assay: Compound was tested for anti microbial activity against topoisomerase I.
[12] = as §2; assay type: functional; procedure, shortened: as §3
[13] = molecular target: T1, DNA topoisomerase 1 (Mus musculus) (UniProt Q04750)
T1 sequence (whole entry): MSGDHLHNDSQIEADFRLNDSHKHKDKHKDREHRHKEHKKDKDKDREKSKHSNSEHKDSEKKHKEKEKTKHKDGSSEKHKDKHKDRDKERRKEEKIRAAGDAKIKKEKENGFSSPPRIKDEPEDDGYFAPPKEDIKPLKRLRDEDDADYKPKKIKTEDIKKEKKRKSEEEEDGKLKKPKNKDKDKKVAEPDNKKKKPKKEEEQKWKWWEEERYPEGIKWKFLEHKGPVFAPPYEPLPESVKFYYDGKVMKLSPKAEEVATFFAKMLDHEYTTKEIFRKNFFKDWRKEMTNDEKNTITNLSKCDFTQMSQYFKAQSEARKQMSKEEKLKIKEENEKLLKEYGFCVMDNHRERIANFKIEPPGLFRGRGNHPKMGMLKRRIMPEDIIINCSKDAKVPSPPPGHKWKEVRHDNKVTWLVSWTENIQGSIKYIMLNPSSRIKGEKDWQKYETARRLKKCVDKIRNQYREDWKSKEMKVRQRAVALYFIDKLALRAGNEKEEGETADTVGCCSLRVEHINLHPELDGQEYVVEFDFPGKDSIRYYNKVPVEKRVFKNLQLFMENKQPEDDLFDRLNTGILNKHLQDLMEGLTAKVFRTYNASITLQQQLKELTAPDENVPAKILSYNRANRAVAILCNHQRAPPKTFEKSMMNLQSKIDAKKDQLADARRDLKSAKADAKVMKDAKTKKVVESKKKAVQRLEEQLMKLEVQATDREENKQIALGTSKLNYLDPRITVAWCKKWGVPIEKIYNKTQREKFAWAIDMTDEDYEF

Row | Structure (SMILES) | Selectivity index [1] | Ratio [2] | IC50 [3] [µM] | CC50 [4] [µM] | IC50 [5] [µM] | MIC [6] [µM] | IC50 [7] [µM] | Fraction change [8] [%] | Activity [9] | Whole-cell fluorescence relative to free drug [10] | MIC [11] [µM] | Ratio [12] | MIC [13] [µM]
1 | CO[C@H]1[C@H](O)[C@@H](O)[C@H](n2c3ccccc3c3c4c(c5c6ccccc6[nH]c5c32)C(=O)OC4=O)O[C@@H]1CO | >1.98 SI | >3.1 | – | – | – | – | – | – | – | – | – | – | –
2 | CO[C@H]1[C@H](O)[C@@H](O)[C@H](n2c3ccccc3c3c4c(c5c6ccccc6[nH]c5c32)C(=O)N(C)C4=O)O[C@@H]1CO | 2 | – | 4 | 7.9 | 0.67 | – | – | – | – | – | – | – | –
3 | COC1C(CO)OC(n2c3ccc(Br)cc3c3c4c(c5c6cc(Br)ccc6[nH]c5c32)C(=O)N(C)C4=O)C(O)C1O (configuration not stated) | 1.3 | >3 | 1.17 | 1.49 | 4.9 | > 74 | > 15 | 13 | 0.24 | 0.46 | > 15 | – | –
4 | CO[C@H]1[C@H](O)[C@@H](O)[C@H](n2c3ccc(Br)cc3c3c4c(c5c6cc(Br)ccc6[nH]c5c32)C(=O)OC4=O)O[C@@H]1CO | 1.9 | 8.3 | – | – | – | – | – | – | – | – | – | – | –
5 | CO[C@H]1[C@H](O)[C@@H](O)[C@H](n2c3c(Cl)cccc3c3c4c(c5c6cccc(Cl)c6[nH]c5c32)C(=O)N(C)C4=O)O[C@@H]1CO | 1.6 | – | 4.9 | 8 | – | – | – | – | – | – | – | – | –
6 | COC1C(CO)OC(n2c3ccc(Br)cc3c3c4c(c5c6cc(Br)ccc6[nH]c5c32)C(=O)NC4=O)C(O)C1O (configuration not stated) | 4.8 | >58 | 0.07 | 0.34 | 0.26 | 19 (≈ 12.5 µg/mL) | > 15 | 46 | 0.08 | 0.15 | 0.15 (≈ 0.0989 µg/mL) | – | –
7 | CO[C@H]1[C@H](O)[C@@H](O)[C@H](n2c3ccccc3c3c4c(c5c6ccccc6[nH]c5c32)C(=O)NC4=O)O[C@@H]1CO | 5.6 | >28 | – | – | – | – | – | -26 | 0.33 | 0.38 | – | – | –
8 | CO[C@H]1[C@H](O)[C@@H](O)[C@H](n2c3c(Cl)cccc3c3c4c(c5c6cccc(Cl)c6[nH]c5c32)C(=O)NC4=O)O[C@@H]1CO [REBECCAMYCIN] | 2 SI | 8.5 | – | – | – | – | – | 29 | 0.81 | 1.29 | – | – | –
9 | CC[C@@]1(O)C(=O)OCc2c1cc1n(c2=O)Cc2cc3ccccc3nc2-1 [CAMPTOTHECIN] | – | – | – | – | 0.032 | – | 2.8 | – | – | – | – | 87.5 | 0.086 (≈ 0.03 µg/mL)
